In ChEMBL document CHEMBL1130998, “Structure-activity requirements for flavone cytotoxicity and binding to tubulin” (J Med Chem, 1998) one finds GI50, inhibition and IC50 data, which are given here for four compounds.

Assay [1] relates to Panel NCI-60 (60 carcinoma cell lines). Put plainly: In vitro cytotoxic potency against NCI-60 human tumor cell line. In kind it is functional.
Assay [2] deals with T1, Tubulin (Bos taurus) (UniProt Q6B856+Q862L2+Q862F3). Put plainly: In vitro inhibition of binding of [3H]colchicine to tubulin (10 uM) at compound concentration of 50 mM. In kind it is protein assay.
For another assay, the target named is Tubulin. In words: In vitro inhibitory activity against tubulin polymerization (10 uM). In kind it is protein-complex assay.
In assay [3] the target is T1, Tubulin (Bos taurus). Put plainly: In vitro inhibition of binding of [3H]colchicine to tubulin (10 uM) at compound concentration of 5 mM. In kind it is protein assay.
Assay [4] deals with Panel NCI-60 (60 carcinoma cell lines). Put plainly: In vitro cytotoxic potency against NCI-60 human tumor cell line was determined. In kind it is functional. In a few lines:
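Tested in the NCI primary in vitro human tumor cell screen. Potency was taken from the dose-response curves, which were also analysed for the differential cytotoxicity pattern typical of antimitotic standard agents.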

Broadly, the GI50 is the concentration that inhibits growth by half. A word on the inhibition: it is the relative decrease from the control value, in per cent. High values mean a response far below the control, low ones a response near the control. In general, IC50 refers to the midpoint of a concentration-inhibition curve. For `COc1ccc(-c2oc3c(OC)c(OC)c(OC)c(O)c3c(=O)c2OC)cc1O`, halving of growth in assay [1] (GI50) required 0.13 µM. The inhibition on Tubulin (Bos taurus) [2] was determined as 89%; at Tubulin (Bos taurus) [3], 59%. Further, at Tubulin, half-maximal inhibition (IC50) required 0.83 µM.
Consider `COc1ccc(-c2oc3cc(O)cc(O)c3c(=O)c2OC)cc1O`, for which growth in assay [1] was halved (GI50) at 1.7 µM. Further, the figures for the inhibition at Tubulin (Bos taurus) [2] and on Tubulin (Bos taurus) [3] were 75% and 43%, respectively. The compound further gave an IC50 against Tubulin of 3 µM.
Regarding `COc1c(OC)c(OC)c2c(=O)cc(-c3ccc(NC(C)=O)cc3)oc2c1OC`, the GI50 in assay [4] is above 100 µM.
For `COc1ccc(-c2oc3cc(O)c(OC)c(O)c3c(=O)c2OC)cc1O` [CENTAUREIDIN], the GI50 in assay [1] was determined as 0.24 µM. Besides, the inhibition at Tubulin (Bos taurus) [2] amounted to 76%; at Tubulin (Bos taurus) [3], 35%. Further, at Tubulin, inhibition was half-maximal at 2 µM (IC50).
